Source: ChEMBL document CHEMBL5303300, “EUbOPEN Chemogenomics Library - Multiplex” (2023)
“And” between values parts separate entries of the source, which are not always exact repeats. Equal values may be shown once.

Tested on: Fibroblast
Assay: Multiplex assay against human fibroblast
Type: toxicity, cell-based
Conditions: number of replicates 2
Method in brief: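 At seeding, live cells were stained with Hoechst33342, BioTracker Green Microtubule Cytoskeleton Dye, MitoTracker Red and Annexin V Alexa Fluor 680. After compound addition they were imaged on a CQ1 microscope at 37°C and 5% CO2, and CellPathfinder machine-learning gating sorted them into Hoechst high-intensity objects or normal cells, with normal cells further split into healthy, pyknosed or fragmented nuclei and pyknosed cells into mitotic or apoptotic. Tubulin, mitochondrial-mass and membrane-permeability phenotypes are given as per cents of cells with healthy nuclei.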

[1] = 12 h, 1 µM, compound concentration 1 uM
[2] = 12 h, 10 µM, compound concentration 10 uM
[3] = 24 h, 1 µM, compound concentration 1 uM
[4] = 24 h, 10 µM, compound concentration 10 uM
[5] = 48 h, 1 µM, compound concentration 1 uM
[6] = 48 h, 10 µM, compound concentration 10 uM

O=C(Nc1ccnc(NC(=O)C2CC2)c1)c1c(Cl)cccc1Cl
Population Apoptotic (%) [1]: 47% and 27% | Population Fragmented Nuclei (%) [1]: 6% and 9% | Population Healthy Nuclei (%) [1]: 65% and 67% | Population Hoechst High Intensity Objects (%) [1]: 0% | Population Membrane Permeable-Phenotype (%) [1]: 5% and 7% | Population Mitochondria Different-Phenotype (%) [1]: 0% | Population Mitotic Cells (%) [1]: 52% and 72% | Population Normal (%) [1]: 100% | Population Pyknosed Nuclei (%) [1]: 27% and 23% | Population Tubulin-Different-Phenotype (%) [1]: 9% and 6% | Total Cell Count [1]: 145 and 189 | Population Apoptotic (%) [2]: 55% and 72% | Population Fragmented Nuclei (%) [2]: 9% and 14% | Population Healthy Nuclei (%) [2]: 78% and 77% | Population Hoechst High Intensity Objects (%) [2]: 0% | Population Membrane Permeable-Phenotype (%) [2]: 2% | Population Mitochondria Different-Phenotype (%) [2]: 0% | Population Mitotic Cells (%) [2]: 44% and 27% | Population Normal (%) [2]: 100% | Population Pyknosed Nuclei (%) [2]: 11% and 8% | Population Tubulin-Different-Phenotype (%) [2]: 7% and 6% | Total Cell Count [2]: 244 and 215 | Population Apoptotic (%) [3]: 60% and 48% | Population Fragmented Nuclei (%) [3]: 13% and 7% | Population Healthy Nuclei (%) [3]: 60% and 70% | Population Hoechst High Intensity Objects (%) [3]: 0% | Population Membrane Permeable-Phenotype (%) [3]: 7% | Population Mitochondria Different-Phenotype (%) [3]: 1% and 0% | Population Mitotic Cells (%) [3]: 40% and 51% | Population Normal (%) [3]: 100% | Population Pyknosed Nuclei (%) [3]: 26% and 21% | Population Tubulin-Different-Phenotype (%) [3]: 14% and 9% | Total Cell Count [3]: 150 and 188 | Population Apoptotic (%) [4]: 59% and 70% | Population Fragmented Nuclei (%) [4]: 8% and 17% | Population Healthy Nuclei (%) [4]: 82% and 74% | Population Hoechst High Intensity Objects (%) [4]: 0% | Population Membrane Permeable-Phenotype (%) [4]: 2% and 3% | Population Mitochondria Different-Phenotype (%) [4]: 0% | Population Mitotic Cells (%) [4]: 40% and 29% | Population Normal (%) [4]: 99% | Population Pyknosed Nuclei (%) [4]: 9% and 8% | Population Tubulin-Different-Phenotype (%) [4]: 4% and 8% | Total Cell Count [4]: 232 and 213 | Population Apoptotic (%) [5]: 67% and 60% | Population Fragmented Nuclei (%) [5]: 17% and 16% | Population Healthy Nuclei (%) [5]: 53% and 65% | Population Hoechst High Intensity Objects (%) [5]: 0% | Population Membrane Permeable-Phenotype (%) [5]: 4% and 6% | Population Mitochondria Different-Phenotype (%) [5]: 0% | Population Mitotic Cells (%) [5]: 32% and 40% | Population Normal (%) [5]: 99% and 100% | Population Pyknosed Nuclei (%) [5]: 28% and 17% | Total Cell Count [5]: 170 and 199 | Population Apoptotic (%) [6]: 56% and 44% | Population Fragmented Nuclei (%) [6]: 9% and 24% | Population Healthy Nuclei (%) [6]: 81% and 71% | Population Hoechst High Intensity Objects (%) [6]: 0% | Population Membrane Permeable-Phenotype (%) [6]: 2% and 1% | Population Mitochondria Different-Phenotype (%) [6]: 0% | Population Mitotic Cells (%) [6]: 43% and 55% | Population Normal (%) [6]: 100% | Population Pyknosed Nuclei (%) [6]: 9% and 3% | Population Tubulin-Different-Phenotype (%) [6]: 10% and 8% | Total Cell Count [6]: 239 and 229

CC(C)N1CCN(Cc2cnc(-c3cc(-c4cccc5[nH]ccc45)cc4[nH]ncc34)o2)CC1 [NEMIRALISIB]
Population Apoptotic (%) [1]: 48% and 43% | Population Fragmented Nuclei (%) [1]: 10% | Population Healthy Nuclei (%) [1]: 72% and 64% | Population Hoechst High Intensity Objects (%) [1]: 0% | Population Membrane Permeable-Phenotype (%) [1]: 6% and 3% | Population Mitochondria Different-Phenotype (%) [1]: 2% and 0% | Population Mitotic Cells (%) [1]: 51% and 56% | Population Normal (%) [1]: 100% and 99% | Population Pyknosed Nuclei (%) [1]: 16% and 24% | Population Tubulin-Different-Phenotype (%) [1]: 19% and 9% | Total Cell Count [1]: 206 and 286 | Population Apoptotic (%) [2]: 32% and 38% | Population Fragmented Nuclei (%) [2]: 7% and 15% | Population Healthy Nuclei (%) [2]: 63% and 69% | Population Hoechst High Intensity Objects (%) [2]: 0% and 2% | Population Membrane Permeable-Phenotype (%) [2]: 7% | Population Mitochondria Different-Phenotype (%) [2]: 6% and 12% | Population Mitotic Cells (%) [2]: 67% and 61% | Population Normal (%) [2]: 100% and 97% | Population Pyknosed Nuclei (%) [2]: 28% and 15% | Population Tubulin-Different-Phenotype (%) [2]: 58% and 61% | Total Cell Count [2]: 207 and 263 | Population Apoptotic (%) [3]: 50% and 62% | Population Fragmented Nuclei (%) [3]: 8% and 10% | Population Healthy Nuclei (%) [3]: 70% | Population Hoechst High Intensity Objects (%) [3]: 0% | Population Membrane Permeable-Phenotype (%) [3]: 7% | Population Mitochondria Different-Phenotype (%) [3]: 2% and 1% | Population Mitotic Cells (%) [3]: 50% and 37% | Population Normal (%) [3]: 100% | Population Pyknosed Nuclei (%) [3]: 20% and 19% | Population Tubulin-Different-Phenotype (%) [3]: 25% and 11% | Total Cell Count [3]: 201 and 273 | Population Apoptotic (%) [4]: 52% and 71% | Population Fragmented Nuclei (%) [4]: 5% and 15% | Population Healthy Nuclei (%) [4]: 72% and 68% | Population Hoechst High Intensity Objects (%) [4]: 3% and 5% | Population Membrane Permeable-Phenotype (%) [4]: 7% and 3% | Population Mitochondria Different-Phenotype (%) [4]: 17% and 22% | Population Mitotic Cells (%) [4]: 47% and 28% | Population Normal (%) [4]: 96% and 95% | Population Pyknosed Nuclei (%) [4]: 22% and 15% | Population Tubulin-Different-Phenotype (%) [4]: 64% and 58% | Total Cell Count [4]: 175 and 240 | Population Apoptotic (%) [5]: 54% and 64% | Population Fragmented Nuclei (%) [5]: 11% and 12% | Population Healthy Nuclei (%) [5]: 73% and 67% | Population Hoechst High Intensity Objects (%) [5]: 0% | Population Membrane Permeable-Phenotype (%) [5]: 9% and 3% | Population Mitochondria Different-Phenotype (%) [5]: 3% and 0% | Population Mitotic Cells (%) [5]: 45% and 35% | Population Normal (%) [5]: 100% | Population Pyknosed Nuclei (%) [5]: 15% and 19% | Population Tubulin-Different-Phenotype (%) [5]: 15% and 7% | Total Cell Count [5]: 214 and 290 | Population Apoptotic (%) [6]: 84% and 61% | Population Fragmented Nuclei (%) [6]: 10% and 15% | Population Healthy Nuclei (%) [6]: 69% and 68% | Population Hoechst High Intensity Objects (%) [6]: 7% and 5% | Population Membrane Permeable-Phenotype (%) [6]: 6% and 4% | Population Mitochondria Different-Phenotype (%) [6]: 11% and 14% | Population Mitotic Cells (%) [6]: 15% and 38% | Population Normal (%) [6]: 92% and 94% | Population Pyknosed Nuclei (%) [6]: 19% and 16% | Population Tubulin-Different-Phenotype (%) [6]: 34% and 40% | Total Cell Count [6]: 178 and 231

COc1ccc(F)c(F)c1C(=O)c1cnc(NC2CCN(S(C)(=O)=O)CC2)nc1N [RG-547]
Population Apoptotic (%) [1]: 48% and 56% | Population Fragmented Nuclei (%) [1]: 5% and 8% | Population Healthy Nuclei (%) [1]: 78% and 70% | Population Hoechst High Intensity Objects (%) [1]: 0% | Population Membrane Permeable-Phenotype (%) [1]: 2% and 5% | Population Mitochondria Different-Phenotype (%) [1]: 0% | Population Mitotic Cells (%) [1]: 51% and 43% | Population Normal (%) [1]: 100% | Population Pyknosed Nuclei (%) [1]: 15% and 20% | Population Tubulin-Different-Phenotype (%) [1]: 2% and 9% | Total Cell Count [1]: 173 and 188 | Population Apoptotic (%) [2]: 50% and 56% | Population Fragmented Nuclei (%) [2]: 13% and 12% | Population Healthy Nuclei (%) [2]: 73% and 72% | Population Hoechst High Intensity Objects (%) [2]: 0% | Population Membrane Permeable-Phenotype (%) [2]: 7% and 5% | Population Mitochondria Different-Phenotype (%) [2]: 3% and 2% | Population Mitotic Cells (%) [2]: 50% and 43% | Population Normal (%) [2]: 99% and 100% | Population Pyknosed Nuclei (%) [2]: 13% and 15% | Population Tubulin-Different-Phenotype (%) [2]: 30% and 17% | Total Cell Count [2]: 192 and 209 | Population Apoptotic (%) [3]: 57% and 67% | Population Fragmented Nuclei (%) [3]: 9% and 10% | Population Healthy Nuclei (%) [3]: 77% and 69% | Population Hoechst High Intensity Objects (%) [3]: 0% | Population Membrane Permeable-Phenotype (%) [3]: 4% and 5% | Population Mitochondria Different-Phenotype (%) [3]: 1% and 0% | Population Mitotic Cells (%) [3]: 42% and 32% | Population Normal (%) [3]: 100% | Population Pyknosed Nuclei (%) [3]: 13% and 20% | Population Tubulin-Different-Phenotype (%) [3]: 7% | Total Cell Count [3]: 196 and 184 | Population Apoptotic (%) [4]: 61% and 75% | Population Fragmented Nuclei (%) [4]: 9% and 11% | Population Healthy Nuclei (%) [4]: 72% and 74% | Population Hoechst High Intensity Objects (%) [4]: 0% | Population Membrane Permeable-Phenotype (%) [4]: 7% and 5% | Population Mitochondria Different-Phenotype (%) [4]: 6% and 4% | Population Mitotic Cells (%) [4]: 38% and 25% | Population Normal (%) [4]: 100% | Population Pyknosed Nuclei (%) [4]: 18% and 13% | Population Tubulin-Different-Phenotype (%) [4]: 35% and 26% | Total Cell Count [4]: 194 and 201 | Population Apoptotic (%) [5]: 44% and 71% | Population Fragmented Nuclei (%) [5]: 20% and 11% | Population Healthy Nuclei (%) [5]: 44% and 70% | Population Hoechst High Intensity Objects (%) [5]: 3% and 0% | Population Mitochondria Different-Phenotype (%) [5]: 9% and 0% | Population Mitotic Cells (%) [5]: 55% and 28% | Population Normal (%) [5]: 96% and 100% | Population Pyknosed Nuclei (%) [5]: 36% and 17% | Population Apoptotic (%) [6]: 84% and 68% | Population Fragmented Nuclei (%) [6]: 8% and 11% | Population Healthy Nuclei (%) [6]: 62% | Population Hoechst High Intensity Objects (%) [6]: 0% | Population Membrane Permeable-Phenotype (%) [6]: 17% and 18% | Population Mitochondria Different-Phenotype (%) [6]: 2% and 6% | Population Mitotic Cells (%) [6]: 15% and 31% | Population Normal (%) [6]: 100% | Population Pyknosed Nuclei (%) [6]: 28% and 25% | Population Tubulin-Different-Phenotype (%) [6]: 43% and 38% | Total Cell Count [6]: 179 and 184
